Tests used:
[1] = target: T1, Endothelin receptor type B (Homo sapiens, UniProt P24530); test: Inhibition of [125I]ET-3 (ETB assay) binding to human cloned Endothelin B receptor in CHO cells; format: cell-based
T1 sequence (P24530 whole entry): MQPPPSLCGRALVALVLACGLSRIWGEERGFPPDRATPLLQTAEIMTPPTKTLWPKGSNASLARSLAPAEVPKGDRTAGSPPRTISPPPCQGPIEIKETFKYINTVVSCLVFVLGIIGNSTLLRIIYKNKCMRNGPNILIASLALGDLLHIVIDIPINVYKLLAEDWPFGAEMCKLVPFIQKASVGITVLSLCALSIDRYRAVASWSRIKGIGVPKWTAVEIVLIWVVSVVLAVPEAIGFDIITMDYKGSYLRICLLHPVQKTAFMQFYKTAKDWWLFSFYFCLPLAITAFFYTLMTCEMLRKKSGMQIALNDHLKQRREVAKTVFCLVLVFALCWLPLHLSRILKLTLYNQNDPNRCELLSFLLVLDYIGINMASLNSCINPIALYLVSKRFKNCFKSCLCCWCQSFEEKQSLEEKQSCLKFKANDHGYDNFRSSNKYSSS
Outline: (§1)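 CHO cells stably expressing human ETA or ETB receptor; 10–50 µg membrane protein incubated 30 min at 25 °C in 50 mM Tris-HCl pH 7.4, 5 mM MnCl2, 40 µg/mL bacitracin, 0.2% BSA, with 25 pM [125I]ET-1 (ETA) or 25 pM [125I]ET-3 (ETB). Nonspecific binding with 0.1 µM ET-1; filtration, scintillation counting. Triplicate, repeated at least once; Ki by Cheng–Prusoff or nonlinear regression, ±SE.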

Endothelin-1 receptor = target: T2, Endothelin-1 receptor (Homo sapiens, UniProt P25101); test: Inhibition of [125I]-ET-1 (ETA assay) binding to human cloned Endothelin A receptor in CHO cells; format: cell-based; outline: as §1
T2 sequence (P25101 whole entry): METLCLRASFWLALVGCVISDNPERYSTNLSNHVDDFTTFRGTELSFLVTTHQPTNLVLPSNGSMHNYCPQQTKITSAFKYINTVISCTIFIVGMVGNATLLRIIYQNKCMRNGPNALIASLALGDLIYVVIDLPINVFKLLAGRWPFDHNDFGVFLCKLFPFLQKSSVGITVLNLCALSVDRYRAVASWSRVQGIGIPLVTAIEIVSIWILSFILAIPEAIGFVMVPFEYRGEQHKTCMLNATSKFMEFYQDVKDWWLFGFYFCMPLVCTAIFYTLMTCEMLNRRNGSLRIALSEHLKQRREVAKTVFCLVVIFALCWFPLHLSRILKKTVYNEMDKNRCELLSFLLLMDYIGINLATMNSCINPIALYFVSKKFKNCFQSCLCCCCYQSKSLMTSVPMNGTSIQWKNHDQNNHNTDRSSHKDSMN

[2] = target: T3, Endothelin receptor, ET-A/ET-B (Homo sapiens) (UniProt P24530+P25101); test: Selectivity for Endothelin A receptor compared to Endothelin B receptor.; format: protein assay
Rattus norvegicus [3] = test: Inhibition of big ET-induced blood pressure increase in drug treated rats with LU 135252 and 10 mg/Kg of compound given perorally was reported as (AUD 30 min) in mmHg(min); format: functional
Outline: (§2)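 Male Sprague–Dawley rats dosed 10 mg/kg p.o.; urethane anesthesia (1.6 g/kg i.p.), tracheotomy 90 min later, carotid artery cannulated for blood pressure, jugular vein for agonist. Big ET-1 20 µg/kg i.v. at 120 min post-dose; pressure recorded over 30 min as area under the data (AUD30min), compared with control; mean ± SEM.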

Rattus norvegicus [4] = test: Percent reduction of big ET-induced blood pressure increase in drug treated rats with LU 135252 and 10 mg/Kg of compound given perorally was reported as (AUD 30 min) in mmHg(min); format: functional; outline: as §2
[5] = target: T3, Endothelin receptor, ET-A/ET-B (Homo sapiens); test: Compound was tested for %inhibition of big ET-induced bronchospasm in guinea pigs with LU 135252 and balanced ETA/B receptor antagonists at 10 mg/kg oral dose was reported as (AUD 30 min) in mL(min); conditions: Cavia porcellus
[6] = target: T3, Endothelin receptor, ET-A/ET-B (Homo sapiens); test: Compound was tested for inhibition of big ET-induced bronchospasm in drug treated guinea pigs with LU 135252 and balanced ETA/B receptor antagonists at 10 mg/kg oral dose was reported as (AUD 30 min) in mL(min); conditions: Cavia porcellus
Rattus norvegicus [7] = test: Inhibition of big ET-induced blood pressure increase in drug treated rats with 10 mg/Kg of compound given perorally was reported as (AUD 30 min) in mmHg(min); format: functional; outline: as §2
[8] = target: T3, Endothelin receptor, ET-A/ET-B (Homo sapiens); conditions: Rattus norvegicus; 10 mg/kg
[9] = target: T3, Endothelin receptor, ET-A/ET-B (Homo sapiens); conditions: Rattus norvegicus; 30 mg/kg
[10] = target: T4, Endothelin receptor (Rattus norvegicus) (UniProt P26684+P21451); conditions: Blood, 10 mg/kg
T4 sequence (P21451 whole entry, looked up): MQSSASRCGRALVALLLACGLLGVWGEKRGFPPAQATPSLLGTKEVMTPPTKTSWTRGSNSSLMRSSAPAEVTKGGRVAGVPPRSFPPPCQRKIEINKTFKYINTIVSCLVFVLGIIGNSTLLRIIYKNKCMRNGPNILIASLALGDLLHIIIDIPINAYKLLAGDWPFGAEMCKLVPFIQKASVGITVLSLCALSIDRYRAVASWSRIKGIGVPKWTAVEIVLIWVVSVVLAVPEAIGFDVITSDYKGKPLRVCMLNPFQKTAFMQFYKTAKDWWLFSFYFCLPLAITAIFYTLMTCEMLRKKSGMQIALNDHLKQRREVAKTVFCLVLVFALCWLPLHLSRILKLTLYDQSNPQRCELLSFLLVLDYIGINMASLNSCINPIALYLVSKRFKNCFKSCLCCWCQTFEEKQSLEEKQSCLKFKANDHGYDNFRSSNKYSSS
T4 sequence (P26684 whole entry, looked up): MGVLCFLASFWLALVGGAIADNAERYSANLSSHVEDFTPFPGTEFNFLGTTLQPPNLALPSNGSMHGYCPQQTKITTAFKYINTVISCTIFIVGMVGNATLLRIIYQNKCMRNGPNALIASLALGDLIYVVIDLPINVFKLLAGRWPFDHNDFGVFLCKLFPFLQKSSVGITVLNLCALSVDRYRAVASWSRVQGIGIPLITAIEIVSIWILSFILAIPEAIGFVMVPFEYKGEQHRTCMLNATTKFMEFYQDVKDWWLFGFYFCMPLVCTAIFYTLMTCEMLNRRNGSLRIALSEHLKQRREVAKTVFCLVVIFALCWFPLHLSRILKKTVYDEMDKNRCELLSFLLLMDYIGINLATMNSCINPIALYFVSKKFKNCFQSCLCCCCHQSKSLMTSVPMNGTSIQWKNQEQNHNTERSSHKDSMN

[11] = target: T4, Endothelin receptor (Rattus norvegicus); conditions: Blood, 10 mg/kg; remark: listed apart in the source

Row | SMILES | Ki [1] [nM] | Ki (Endothelin-1 receptor) [nM] | Ratio [2] | other results
1 | COc1ccc(COC(c2ccccc2)(c2ccccc2)C(Oc2nc(C)cc(C)n2)C(=O)O)cc1OC (stereo not drawn) | 63 | 2 | 31 | 
2 | Cc1ccc(CCCOC(c2ccccc2)(c2ccccc2)C(Oc2nc(C)cc(C)n2)C(=O)O)cc1 (stereo not drawn) | 170 | 23 |  | 
3 | Cc1cc(C)nc(OC(C(=O)O)C(OCCc2ccc(Cl)cc2)(c2ccccc2)c2ccccc2)n1 (stereo not drawn) | 94.1 |  | 4.7 | 
4 | COc1ccc(CCOC(c2ccccc2)(c2ccccc2)C(Oc2nc(C)cc(C)n2)C(=O)O)cc1OC (stereo not drawn) |  |  | 2 | BP increase (Rattus norvegicus [3]): 641 mmHg; BP increase (Rattus norvegicus [4]): 58%; Reduction in respiratory volume [5]: 67%; Reduction in respiratory volume [6]: 71 mL
5 | COc1cc(OC)nc(O[C@H](C(=O)O)C(OC)(c2ccccc2)c2ccccc2)n1 [DARUSENTAN] |  |  |  | BP increase (Rattus norvegicus [7]): 636 mmHg; Reduction in respiratory volume [8]: 19 mL; Reduction in respiratory volume [9]: 172 mL
6 | COc1cc(C)nc(OC(C(=O)O)C(OCCc2ccc(OC)c(OC)c2)(c2ccccc2)c2ccccc2)n1 (stereo not drawn) | 14.7 | 2.37 | 6.2 | 
7 | Cc1cc(C)nc(OC(C(=O)O)C(OCCc2ccc(O)cc2)(c2ccccc2)c2ccccc2)n1 (stereo not drawn) | 16.2 | 3.48 | 4.7 | 
8 | COc1ccc(CCOC(c2ccccc2)(c2ccccc2)C(Oc2nc(C)cc(OC)n2)C(=O)O)cc1 (stereo not drawn) |  | 1.95 | 11.8 | 
9 | COc1cc(C)nc(OC(C(=O)O)C(OCCc2ccc(OC)c(OC)c2)(c2ccc(Cl)cc2)c2ccc(Cl)cc2)n1 (stereo not drawn) |  |  | 0.6 | 
10 | COc1ccc(CCOC(c2ccc(Cl)cc2)(c2ccc(Cl)cc2)C(Oc2nc3c(c(OC)n2)CCC3)C(=O)O)cc1OC (stereo not drawn) | 215 | 290 | 0.7 | 
11 | COc1ccc(OC(c2ccccc2)(c2ccccc2)C(Oc2nc(C)cc(C)n2)C(=O)O)cc1OC (stereo not drawn) | 60 | 0.48 | 125 | 
12 | CCc1ccc(C(OCCc2ccc(OC)cc2)(c2ccc(CC)cc2)C(Oc2nc(C)cc(OC)n2)C(=O)O)cc1 (stereo not drawn) | 160 | 155 | 1 | 
13 | Cc1ccc(CCOC(c2ccccc2)(c2ccccc2)C(Oc2nc(C)cc(C)n2)C(=O)O)cc1 (stereo not drawn) | 55 | 32.5 |  | 
14 | COc1cc(/C=C/COC(c2ccccc2)(c2ccccc2)C(Oc2nc(C)cc(C)n2)C(=O)O)cc(OC)c1OC (stereo not drawn) | 20 | 48 | 0.4 | 
15 | Cc1cc(C)nc(OC(C(=O)O)C(OCCc2ccccc2)(c2ccccc2)c2ccccc2)n1 (stereo not drawn) | 230 | 25 | 9.2 | 
16 | Cc1ccc(/C=C/COC(c2ccccc2)(c2ccccc2)C(Oc2nc(C)cc(C)n2)C(=O)O)cc1 (stereo not drawn) | 320 | 32 |  | 
17 | COc1ccc(CCOC(c2ccccc2)(c2ccccc2)C(Oc2nc(C)cc(C)n2)C(=O)O)cc1 (stereo not drawn) | 24.2 |  | 4 | BP increase (Rattus norvegicus [3]): 976 mmHg; BP increase (Rattus norvegicus [4]): 33%
18 | COc1ccc(CCOC(c2ccc(C)cc2)(c2ccc(C)cc2)C(Oc2nc(OC)c3c(n2)OCC3)C(=O)O)cc1 (stereo not drawn) | 71.2 | 105 | 0.7 | 
19 | CCc1ccc(C(OCCc2ccc(OC)cc2)(c2ccc(CC)cc2)C(Oc2nc(C)cc(C)n2)C(=O)O)cc1 (stereo not drawn) | 195 | 250 | 0.8 | 
20 | COc1ccc(CCOC(c2ccccc2)(c2ccccc2)[C@H](Oc2nc(C)cc(C)n2)C(=O)O)cc1OC [FELOPRENTAN] | 4.75 | 2.15 | 2.2 | BP increase (Rattus norvegicus [3]): 583 mmHg; BP increase (Rattus norvegicus [4]): 61%; Reduction in respiratory volume [5]: 79%; Reduction in respiratory volume [6]: 46 mL
21 | CCOc1ccc(CCOC(c2ccccc2)(c2ccccc2)C(Oc2nc(C)cc(C)n2)C(=O)O)cc1OC (stereo not drawn) | 25.1 | 3.13 | 8 | BP increase (Rattus norvegicus [3]): 475 mmHg; BP increase (Rattus norvegicus [4]): 68%
22 | Cc1cc(C)nc(OC(C(=O)O)C(OCCc2ccc(C(=O)O)cc2)(c2ccccc2)c2ccccc2)n1 (stereo not drawn) | 115 | 1.5 | 77 | 
23 | COc1ccccc1Oc1c(NS(=O)(=O)c2ccc(C(C)(C)C)cc2)nc(-c2ncccn2)nc1OCCO |  |  |  | BP increase [10]: 7%; BP increase [11]: 1400 AUD30min
24 | CCc1ccc(C(OCCc2ccc(OC)c(OC)c2)(c2ccc(CC)cc2)C(Oc2nc(C)cc(OC)n2)C(=O)O)cc1 (stereo not drawn) | 40 | 39.3 | 1 | 
25 | COc1cc(CCOC(c2ccccc2)(c2ccccc2)C(Oc2nc(C)cc(C)n2)C(=O)O)ccc1OCC(=O)O (stereo not drawn) | 24 | 1.92 | 12 | BP increase (Rattus norvegicus [3]): 1294 mmHg; BP increase (Rattus norvegicus [4]): 14%
26 | COc1cc(CCOC(c2ccccc2)(c2ccccc2)C(Oc2nc(C)cc(C)n2)C(=O)O)cc(OC)c1OC (stereo not drawn) | 3.21 | 1.38 | 2.3 | BP increase (Rattus norvegicus [3]): 1123 mmHg; BP increase (Rattus norvegicus [4]): 25%

From ChEMBL document CHEMBL1132335, “Discovery and synthesis of (S)-3-[2-(3,4-dimethoxyphenyl)ethoxy]-2- (4,6-dimethylpyrimidin-2-yloxy)-3,3-diphenylpropionic acid (LU 302872), a novel orally active mixed ET(A)/ET(B) receptor antagonist” (J Med Chem, 1999)
